Assay results: ChEMBL document CHEMBL1123566, “Synthesis and cardiac electrophysiological activity of 2- and 3-[(substituted phenyl)alkyl]quinuclidines. Structure-activity relationships” (1987)
Values joined by “and” are separate entries in the source; they are usually repeats but may differ in a detail not shown here. Equal values may be shown once.

Tests used:
[1] = species on record: Canis familiaris; assay: In vitro electrophysiological evaluation in canine cardiac ventricular muscle reported as maximum % change for conduction time(CT) at 0.1-100 uM concentration range; concentration at which it occurred is 100 uM.; type: functional, Canis lupus familiaris, Muscle tissue
[2] = species on record: Canis familiaris; assay: In vitro electrophysiological evaluation in canine cardiac Purkinje fibres reported as % change for action potential duration at 10 uM at 1-100 uM concentration range; type: functional, Canis lupus familiaris, Purkinje fiber
Procedure, shortened: (§1)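 Canine cardiac Purkinje fibres, intracellular microelectrode recording, paced at a basic cycle length of 1 s. APD95 and Vmax read simultaneously. Compound: 10 mM stock in deionized water, diluted into Tyrode's solution, tested over the stated concentration range. Each fibre used once as its own control. Result is % change from control, given at 10 µM or as the maximum with its concentration. M = <10% decrease or an increase in Vmax.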

[3] = species on record: Canis familiaris; assay: (§2) In vitro electrophysiological activity in canine cardiac occurred is 100 uM; type: functional, Canis lupus familiaris, Heart
[4] = species on record: Canis familiaris; assay: In vitro electrophysiological evaluation in canine cardiac ventricular muscle reported as % change for the functional refractory period (FRP) at 10 uM at concentration range of 0.1-100 uM; design: species or system Canis lupus familiaris, Muscle tissue
Procedure, shortened: (§3)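 Canine right ventricle and papillary muscle strips in oxygenated Tyrode's solution, fitted with stimulating and recording electrodes. The extra-stimulus conduction-interval method was adapted for in vitro use. FRP and CT were read from a conduction-interval curve before and after various compound concentrations, and expressed as percent change from control. Compounds were taken from 10 mM deionized-water stock into Tyrode's. Each strip was used once as its own control.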

[5] = species on record: Canis familiaris; assay: In vitro electrophysiological evaluation in canine cardiac Purkinje fibres reported as percent change Vmax at 10 uM at concentration range of 0.1-100 uM; Minimal (<10% decrease or increase in V max).; type: functional, organism-based; conditions: Canis lupus familiaris, Purkinje fiber; procedure, shortened: as §1
[6] = species on record: Canis familiaris; assay: In vitro electrophysiological evaluation in canine cardiac Purkinje fibres reported as maximum percent change Vmax concentration range of 0.1-100 uM; Minimal (<10% decrease or increase in V max).; type: functional; conditions: Canis lupus familiaris; Purkinje fiber; procedure, shortened: as §1
[7] = species on record: Canis familiaris; assay: In vitro electrophysiological evaluation in canine cardiac ventricular muscle reported as maximum % change for functional refractory period (FRP) at 0.1-100 uM concentration range; concentration at which it occurred is 10 uM.; design: species or system Canis lupus familiaris, Muscle tissue; procedure, shortened: as §3
[8] = species on record: Canis familiaris; assay: In vitro electrophysiological evaluation in canine cardiac Purkinje fibres reported as percent change Vmax at 10 uM at concentration range of 1-100 uM; type: functional; conditions: Canis lupus familiaris, Purkinje fiber; procedure, shortened: as §1
[9] = species on record: Canis familiaris; assay: as §2; type: functional, Canis lupus familiaris, Heart; remark: listed apart in the source
[10] = species on record: Canis familiaris; assay: In vitro electrophysiological evaluation in canine cardiac Purkinje fibres reported as % change for action potential duration at a concentration of 10 uM; type: functional, Canis lupus familiaris, Purkinje fiber; procedure, shortened: as §1
[11] = species on record: Canis familiaris; assay: In vitro electrophysiological evaluation in canine cardiac occurred is 100 uM; type: functional; conditions: Canis lupus familiaris; Heart
[12] = species on record: Canis familiaris; assay: In vitro electrophysiological evaluation in canine cardiac Purkinje fibres reported as percent change Vmax at 10 uM at concentration range of 1-100 uM; Minimal (<10% decrease or increase in V max).; type: functional; conditions: Canis lupus familiaris, Purkinje fiber; procedure, shortened: as §1
[13] = species on record: Canis familiaris; assay: In vitro electrophysiological evaluation in canine cardiac occurred is 100 uM.; type: functional; conditions: Canis lupus familiaris; Heart
[14] = species on record: Canis familiaris; assay: In vitro electrophysiological evaluation in canine cardiac ventricular muscle reported as maximum % change for functional refractory period (FRP) at 0.1-100 uM concentration range; concentration at which it occurred is 100 uM.; design: species or system Canis lupus familiaris, Muscle tissue; procedure, shortened: as §3
[15] = species on record: Canis familiaris; assay: In vitro electrophysiological evaluation in canine cardiac ventricular muscle reported as % change for conduction time(CT) at 10 uM at 0.1-100 uM concentration range; Minimal (<10% decrease or increase in CT).; type: functional, Canis lupus familiaris, Muscle tissue
[16] = species on record: Canis familiaris; assay: In vitro electrophysiological evaluation in canine cardiac ventricular muscle reported as maximum % change for conduction time(CT) at […] concentration range; Minimal (<10% decrease or increase in CT).; type: functional, Canis lupus familiaris, Muscle tissue; procedure, shortened: as §3
[17] = species on record: Canis familiaris; assay: In vitro electrophysiological activity in canine cardiac occurred is 100 uM.; type: functional, Canis lupus familiaris, Heart
[18] = species on record: Canis familiaris; assay: In vitro electrophysiological evaluation in canine cardiac Purkinje fibres reported as maximum percent change Vmax concentration range of 1-100 uM; Minimal (<10% decrease or increase in V max).; type: functional; conditions: Canis lupus familiaris; Purkinje fiber; procedure, shortened: as §1

Row | Structure (SMILES) | CT [1] [%] | APD95 [2] [%] | APD95 [3] [%] | FRP [4] [%] | Vmax [5] [%] | Vmax [6] [%] | FRP [7] [%] | Vmax [8] [%] | APD95 [9] [%] | APD95 [10] [%] | Vmax [11] [%] | Vmax [12] [%] | Vmax [13] [%] | FRP [14] [%] | CT [15] [%] | CT [16] [%] | APD95 [17] | Vmax [18] [%]
1 | Cl.O=C(CCC1C(=O)C2CCN1CC2)c1ccccc1 (stereo unspecified) | 17 | -1 | -14 | 12 | < 10 | < 10 | 12 | -36 | -16 | -3 | -52 |  |  |  |  |  |  | 
2 | CCOC(=O)C(CC1C(=O)C2CCN1CC2)C(=O)c1ccc(Cl)c([N+](=O)[O-])c1.Cl (stereo unspecified) |  | -2 |  | 17 |  |  |  |  |  | 0 |  | < 10 | -12 | 20 | <10 | <10 | -2% and -7% | < 10
